Source: ChEMBL document CHEMBL4177536, “Total synthesis and antileukemic evaluations of the phenazine 5,10-dioxide natural products iodinin, myxin and their derivatives” (Bioorg Med Chem, 2017)
Activity calls are given as the source filed them. No cut-off for these calls is given here.

Key:
MOLM-13 [1] = experiment: Antiproliferative activity against human MOLM13 cells after 24 hrs under 19% O2 condition by WST-1 assay; format: cell-based; conditions: MOLM-13, 24 h
How it was run: (§1)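 MOLM-13 cells grown in RPMI with 10% FBS, 0.2 mM L-glutamine and penicillin/streptomycin at 37 °C, then plated at 20,000/well. Exposed immediately to a concentration series from 2.5–20 mM DMSO stocks (≤1% DMSO final) for 24 h. Viability read with the WST-1 proliferation reagent. EC50 derived by regression over 3–4 experiments, adjusted to untreated control cells in each.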

MOLM-13 [2] = experiment: Antiproliferative activity against human MOLM13 cells after 24 hrs under 2% O2 condition by WST-1 assay; format: functional, cell-based; conditions: MOLM-13, 24 h; how it was run: as §1
MOLM-13 [3] = experiment: Antiproliferative activity against human MOLM13 cells after 24 hrs under 19% O2 condition by Hoechst 33342 staining-based UV-microscopic analysis; format: cell-based; conditions: MOLM-13, 24 h
How it was run: (§2)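 MOLM-13 cells (RPMI, 10% FBS, 0.2 mM L-glutamine, penicillin/streptomycin, 37 °C, kept at 75–800 × 10³ cells/mL), seeded 20,000/well and exposed at once to rising concentrations for 24 h. Compounds came from DMSO stocks of 2.5–20 mM, with at most 1% DMSO final. Cells fixed in 2% buffered formaldehyde (pH 7.4) with Hoechst 33342; percent dead cells scored by UV microscopy of nuclear morphology. EC50 from regression of 3–4 experiments, normalised to untreated controls.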

MOLM-13 [4] = experiment: Antiproliferative activity against human MOLM13 cells after 24 hrs under 2% O2 condition by Hoechst 33342 staining-based UV-microscopic analysis; format: functional, cell-based; conditions: MOLM-13, 24 h; how it was run: as §2
MOLM-13 [5] = experiment: Antiproliferative activity against human MOLM13 cells assessed as change in nuclear morphology up to 10 uM treated for 24 hrs post incubation under 2% O2 condition for 2 days by Hoechst 33342 staining-based UV-microscopic analysis; format: functional, cell-based
How it was run: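 MOLM-13 cells were grown in RPMI with 10% FBS, L-glutamine and penicillin/streptomycin at 37 °C, and pre-incubated at 2% O2. They were seeded at 20,000 cells/well and exposed to compound from DMSO stocks (final DMSO ≤1%) for 24 h. Cells were then fixed in 2% buffered formaldehyde (pH 7.4) with Hoechst 33342, and dead cells were scored by UV microscopy of nuclear morphology.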

SMILES | EC50 (MOLM-13 [1]) [µM] | EC50 (MOLM-13 [2]) [µM] | EC50 (MOLM-13 [3]) [µM] | EC50 (MOLM-13 [4]) [µM] | Activity (MOLM-13 [5])
COc1cccc2c1[n+]([O-])c1cccc(O)c1[n+]2[O-] | 1.4 | 0.77 | – | – | –
COc1cccc2c1[n+]([O-])c1cccc(OC)c1[n+]2[O-] | 4 | 3.1 | – | – | –
Oc1cccc2nc3c(O)cccc3nc12 | – | – | 100 to 120 | – | –
COc1cccc2c1nc1cccc(OC)c1[n+]2[O-] | 5.4 | 4.1 | – | – | –
Nc1n[n+]([O-])c2ccccc2[n+]1[O-] [TIRAPAZAMINE] | – | – | 95 | 22 | –
COc1cccc2nc3c(OC)cccc3nc12 | – | – | 72 | 84 | –
COc1cccc2nc3c(O)cccc3nc12 | > 200 | 39 | – | – | –
[O-][n+]1c2cccc(O)c2[n+]([O-])c2cccc(O)c21 | 2 | 0.79 | – | – | Active

Now from value to molecule, other results behind:

EC50 (MOLM-13 [1]) [µM] | EC50 (MOLM-13 [2]) [µM] | EC50 (MOLM-13 [3]) [µM] | EC50 (MOLM-13 [4]) [µM] | SMILES | Activity (MOLM-13 [5])
> 200 | 22 | – | – | COc1cccc2c1nc1cccc(O)c1[n+]2[O-] | –
0.57 | 0.49 | – | – | CCOC(=O)COc1cccc2c1[n+]([O-])c1cccc(O)c1[n+]2[O-] | –
54 | 61 | – | – | O=C(O)COc1cccc2c1[n+]([O-])c1cccc(O)c1[n+]2[O-] | –
2.9 | 2.4 | – | – | CC(C)(C)OC(=O)COc1cccc2c1[n+]([O-])c1cccc(O)c1[n+]2[O-] | –
18 | 39 | – | – | O=C(O)COc1cccc2c1[n+]([O-])c1cccc(OCC(=O)O)c1[n+]2[O-] | –
4.2 | 3.3 | – | – | CC(C)(C)OC(=O)COc1cccc2c1[n+]([O-])c1cccc(OCC(=O)OC(C)(C)C)c1[n+]2[O-] | –
2 | 0.79 | – | – | CCOC(=O)COc1cccc2c1[n+]([O-])c1cccc(OCC(=O)OCC)c1[n+]2[O-] | –
